Screening results: PubChem BioAssay, several laboratories
Sampled rows, rich in hits. Any-hit rate of the full collection: about 2.9%.
ATG4B inh = inhibitors of human ATG4B cysteine protease; Q9Y4P1; ATG4B cleavage of LC3-PLA2, NBD-HPC fluorescence, 1 h; inhibition, % at 8.33 µM; hit rate 0.51% among 340,000; AID 504462; in the data active means inhibition above about 40%
Dynein cargo inh = dynein cargo transport inhibition; 3617.4 mouse cells, GR-EGFP nuclear translocation imaging; test concentration mostly 20 µM; stimulated with dexamethasone, 1 µM; stronger effect = lower value; z-score, hits read low; hit rate 0.47% among 220,000; AID 1381;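 active means plate z-score of nuclear minus cytoplasmic receptor signal below a set negative limit, without overly bright fluorescence or cell loss, cut at about -3.5 in these data, passing the limit was not always enough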;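 further: z-score of nuclear minus cytoplasmic ring GR-EGFP intensity difference per well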
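Buffer or medium: tet-free medium with charcoal-stripped serum / Also added: dexamethasone agonist, 1.0 µM final, for 30 min / Timing: induction 48 h, compound 1 h, agonist 30 min / Measured by: high-content fluorescence imaging after fixation / Read-out: nuclear-to-cytoplasmic GR-EGFP distribution per well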
MEKK2wt PB1 HTS = raises or lowers MEK5 binding to wildtype human MEKK2 PB1 domain. bead flow cytometry, Alexa488-MEK5 binding to MEKK2 WT; actives lie on both sides. binding response (% of control), % at 10 µM. hit rate 1.1% among 290,000. AID 1531; in the data active means binding response below about 67% or above about 130%
Beta2AR agonist = agonists of human beta-2 adrenergic receptor inducing internalization; Am2.2-beta2AR cells, FAP receptor internalization, flow cytometry; response, % (no concentration beside the values); AID 504454; hit rate 0.43% among 340,000; P07550;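 active means response above a set limit, near 3 SD of response in nonfluorescent compounds, cut at about 42% in these data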
MEKK3 PB1 HTS = modulators (inhibitors or enhancers) of MEK5 binding to human MEKK3 PB1 domain. bead-based flow cytometry, Alexa488-MEK5 binding to MEKK3; actives lie on both sides; 0 = blocked by unlabeled MEK5, 100 = vehicle. binding response (% of control), % at 10 µM. hit rate 1.4% among 290,000;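 active means binding response more than 3 SD above or below the average of its plate-row segment, actives on both sides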;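 further: Alexa488 bead fluorescence after subtracting the streptavidin-only scavenger bead signal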
Target sequence (Q99759 whole entry, looked up, the tested form may be a part): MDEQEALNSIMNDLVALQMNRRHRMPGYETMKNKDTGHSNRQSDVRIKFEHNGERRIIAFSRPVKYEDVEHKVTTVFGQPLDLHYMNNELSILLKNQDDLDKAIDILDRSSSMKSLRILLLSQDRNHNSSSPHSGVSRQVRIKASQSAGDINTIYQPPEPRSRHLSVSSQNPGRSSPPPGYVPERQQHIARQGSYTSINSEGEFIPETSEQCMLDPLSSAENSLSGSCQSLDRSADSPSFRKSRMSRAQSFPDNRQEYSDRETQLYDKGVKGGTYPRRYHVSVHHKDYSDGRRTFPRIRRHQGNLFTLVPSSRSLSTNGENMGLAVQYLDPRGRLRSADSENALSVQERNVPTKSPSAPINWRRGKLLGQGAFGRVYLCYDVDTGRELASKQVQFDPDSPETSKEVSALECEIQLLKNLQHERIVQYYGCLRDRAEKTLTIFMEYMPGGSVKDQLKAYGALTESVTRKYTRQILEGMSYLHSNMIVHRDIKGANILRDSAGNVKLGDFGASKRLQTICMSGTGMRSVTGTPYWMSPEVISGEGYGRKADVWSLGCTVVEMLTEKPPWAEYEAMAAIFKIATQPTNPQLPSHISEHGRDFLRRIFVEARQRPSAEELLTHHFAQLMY
MEKK2 mut-MEK5 = signal of MEK5 binding to mutant human MEKK2 PB1 domain | bead flow cytometry, Alexa488-MEK5 binding to MEKK2 mutant | percent response, % at 10 µM | hit rate 0.35% among 290,000; in the data active means percent response above about 24%, passing the limit was not always enough
MEKK2wt confirm = raises or lowers MEK5 binding to wildtype human MEKK2, retest. shares compounds with MEKK3 PB1 HTS. bead flow cytometry, Alexa488-MEK5 binding to MEKK2 WT; actives lie on both sides. binding response (% of control), % at 10 µM. hit rate 2.4% among 5,900. AID 1892; in the data active means binding response below about 16% or above about 210%; inactive means in between
MEKK2mut confirm = signal of MEK5 binding to mutant human MEKK2, retest; shares compounds with MEKK3 PB1 HTS; bead flow cytometry, Alexa488-MEK5 binding to MEKK2 mutant; percent response, % at 10 µM; hit rate 2% among 5,900; AID 1893; in the data active means percent response mostly above about 71%, no sharp cut-off; inactive means mostly below about 38%;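 further: higher means compound restores mutant binding toward wildtype level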
MEKK3 confirm = confirmation of inhibitors of MEK5 binding to human MEKK3. shares compounds with MEKK3 PB1 HTS. bead flow cytometry, Alexa488-MEK5 binding to MEKK3; stronger effect = lower value. binding response (% of control), % at 10 µM. hit rate 1.8% among 5,900. AID 1894;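 active means binding response below 72% of control, or above a set upper limit, though filed actives all read lower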
A number is an active result; – = inactive; · = no result shown; [ ] = dose if it differs, or a comment.

SMILES	ATG4B inh	Dynein cargo inh	MEKK2wt PB1 HTS	Beta2AR agonist	MEKK3 PB1 HTS	MEKK2 mut-MEK5	MEKK2wt confirm	MEKK2mut confirm	MEKK3 confirm
O=C(CCCCCn1c(=O)[nH]c2ccsc2c1=O)NCc1cccs1	–	–	–	–	–	–	·	·	·
O=C(c1ccc(S(=O)(=O)N2CCCCC2)cc1)N1CCCc2ccccc21	–	–	–	–	–	–	·	·	·
O=C(CSc1nc2c(c(=O)n1-c1ccc(F)cc1)SCC2)NCc1ccco1	–	–	–	–	124	–	–	–	–
CCN1CCN(S(=O)(=O)c2ccc(OC)cc2)CC1	–	·	–	–	–	–	·	·	·
C#CCOCCOCCOCCNc1nc(N2CCN(C(=O)[C@H]([C@@H](C)CC)n3cc([C@@H](N)Cc4ccc(O)cc4)nn3)CC2)nc(N2CCN(C(=O)[C@H](CCCCN)n3cc([C@@H](N)CC(C)C)nn3)CC2)n1	·	–	221.0	·	–	79.0	–	110.0	–
Cc1ccc2sc(C)[n+](CCC(C)S(=O)(=O)[O-])c2c1 (stereo not drawn)	–	–	–	–	–	–	·	·	·
c1coc(-c2nnc3n2C2(CCCC2)Cc2ccccc2-3)c1	–	–	–	–	–	–	·	·	·
Cc1ccsc1/C=C(\C#N)C(=O)NCc1cccnc1	–	–	–	–	–	–	·	·	·
Cc1cc(Cl)ccc1OCC(=O)Nn1c(C)ccc1C	–	–	–	–	128	–	–	–	–
Cc1ccsc1C(=O)OCC(=O)NC1CCCC(C)C1C (stereo not drawn)	–	·	·	–	·	·	·	·	·
CNc1nc(Cl)c(SC)c(NC2CCCCC2)n1	–	–	–	–	148	–	–	–	–
O=C(C[n+]1cccc2ccccc21)c1ccc(NC(=O)c2ccccc2)cc1	–	–	·	–	37.0[inhibitor]	·	–	–	–
COc1ccc(C(=O)Nc2ccccc2C(=O)N2CCOCC2)cc1	–	·	–	–	–	–	·	·	·
Cc1cc(N2CCN(c3ccccc3)CC2)nc(NCc2ccccc2)n1	–	–	168.0	–	–	–	–	–	–
Cc1cc(C(=O)NNC(=O)CN2C(=O)NC(C)(c3ccccc3)C2=O)c(C)o1 (stereo not drawn)	–	·	·	–	·	·	·	·	·
COc1cc(N(Cc2ccccc2)Cc2ccccc2)c2ncn(C(C)C)c2c1	–	·	·	–	·	·	·	·	·
Cc1cccc(-n2c(N)c(-c3nc4ccccc4n3C)c3nc4ccccc4nc32)c1	–	–	–	–	–	–	·	·	·
Cc1ccc(NC(=O)CC2Oc3ccc(C)cc3NC2=O)cc1 (stereo not drawn)	–	–	–	–	–	–	·	·	·
COc1ccc(NC(=O)c2cccc(N3C(=O)NC4CC3(C)Oc3ccccc34)c2)cc1 (stereo not drawn)	–	–	–	–	133.0	–	–	–	–
Cc1cccc(-c2ccc(NC(=O)C3CCN(CC4CC4)CC3)cc2)c1	–	·	159.0	–	–	35.0	–	–	–
CCOc1ccc2nc3cc(NCc4ccc(OC)cc4)ccc3c(N)c2c1	–	·	163.0	–	82.0[inhibitor]	139.0	220.0	170.0	–
NS(=O)(=O)c1cc(C(=O)O)cc(N2CCCC2)c1Oc1ccccc1	–	·	·	–	·	·	·	·	·
Cc1cc(C)n(C(=O)CNC(=O)/C=C/c2ccccc2)n1	–	–	–	–	–	–	·	·	·
C=Cn1cc[n+](CC(=O)c2ccc(Br)cc2)c1	–	·	–	–	–	–	·	·	·
CC(=O)CSc1ncnc2sc3c(c12)CCC3	–	–	–	–	–	–	·	·	·
SMILES	ATG4B inh	Dynein cargo inh	MEKK2wt PB1 HTS	Beta2AR agonist	MEKK3 PB1 HTS	MEKK2 mut-MEK5	MEKK2wt confirm	MEKK2mut confirm	MEKK3 confirm
Cc1ccc(CSCCC(=O)NCCc2ccc(Cl)cc2)cc1	–	–	–	–	–	–	·	·	·
Cc1ccc(-n2nnnc2SCC(=O)NC2CCCc3ccccc32)cc1 (stereo not drawn)	–	–	–	–	140.0	–	–	–	–
O=C(O)Cc1sc(-c2ccc(Cl)cc2)nc1-c1ccccc1	–	–	–	–	123	–	–	–	–
CC1(C)Cc2c(c(N3CCOCC3)nc3sc(-c4ccc(C(=O)O)o4)c(N)c23)CO1	–	–	-5.0	–	–	62	–	–	–
CNC(=O)CSc1nnc(C(C)C)n1C	–	–	–	–	136	–	–	–	–
CCC(=O)c1c[nH]c(C(=O)N2CCOCC2)c1	–	·	–	–	–	–	·	·	·
O=C(O)C12CC3CC(C1)CC(n1ncc(N4CCN(c5ccccc5)CC4)c(Cl)c1=O)(C3)C2	–	–	–	–	145	–	–	–	–
O=C(c1ccccc1F)N1CCN(S(=O)(=O)c2ccc3c(c2)OCCO3)CC1	–	–	–	–	–	–	·	·	·
Cc1ccc(CNc2cc(-c3nn4c(C)nnc4s3)ccc2C)s1	–	–	–	–	–	–	·	·	·
CC1CCc2c(sc(NS(=O)(=O)c3ccccc3)c2C(=O)OC(C)C)C1 (stereo not drawn)	–	–	–	–	–	–	·	·	·
CCCCCC(=O)Nc1cccc(C2=NOC3(C2)C[C@H](C(N)=O)N(C(=O)COc2ccc(Cl)cc2)C3)c1 (stereo partly drawn)	–	–	6.0[inhibitor]	–	3.0[inhibitor]	–	–	–	–
Cc1cccc(NC(=S)NCCc2c[nH]c3ccccc23)c1	–	–	–	–	128	–	–	–	–
CCN1CCN(Cc2ccc(NC(=O)c3cc(NC(=O)c4nccnc4N)cc(OC)c3)cc2C(F)(F)F)CC1	–	–	164	–	123	–	–	–	–
COc1ccc(CCNc2ccc(S(=O)(=O)N3CCCC3)cc2[N+](=O)[O-])cc1	–	–	–	–	142.0	–	–	–	–
S=c1nc(SCc2ccccc2)[nH]c2ccccc12	–	–	–	–	49[inhibitor]	–	–	–	–
CCCNC(=O)CSc1nc2ccccc2c(=O)n1CCC	–	–	–	–	128	–	–	–	–
CSc1cccc(CN2CCC(Oc3ccc(C(=O)N4CCCCC4)cc3)CC2)c1	–	·	–	–	–	–	·	·	·
COc1ccccc1/C=C/C=N/NC(=O)c1ccc2nc[nH]c2c1	·	–	–	·	–	–	·	·	·
NNC(=O)[C@H]1C[C@@H]1c1ccccc1	–	–	–	–	152	–	–	–	–
O=C(NCCc1c[nH]c2ccccc12)C(=O)NCC1OCCCN1S(=O)(=O)c1cccs1 (stereo not drawn)	–	–	–	–	–	–	·	·	·
O=C(O)CC1(CC(=O)NCc2csc(-c3cccs3)n2)CCCCC1	–	–	–	–	–	–	·	·	·
O=C(Nc1cccc(S(=O)(=O)N2CCCCC2)c1)Nc1ccc(Cl)cc1Cl	–	–	141	–	153	–	–	–	–
CSCC[C@H](NC(=O)c1cc([N+](=O)[O-])ccc1Cl)c1nc2ccccc2[nH]1	–	–	–	–	143	–	–	–	–
